≈ marks a conversion by molar mass, not a printed value.
Legend:
Assay type in all cases: functional
Candida albicans = test: Antifungal activity against Candida albicans after 16 to 18 hrs by serial dilution method
Method in brief: (§1)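 Compounds were dissolved in DMF and serially diluted. A standard drop of the prepared culture was added to each dilution, and tubes were incubated for 16–18 h at 37 °C. MIC was read as the highest dilution that stayed clear with no turbidity, determined separately for each organism. Candida albicans was tested by the same procedure.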

Staphylococcus aureus = test: Antibacterial activity against Staphylococcus aureus after 16 to 18 hrs by serial dilution method; method in brief: as §1
Escherichia coli = test: Antibacterial activity against Escherichia coli after 16 to 18 hrs by serial dilution method; method in brief: as §1
Pseudomonas aeruginosa = test: Antibacterial activity against Pseudomonas aeruginosa after 16 to 18 hrs by serial dilution method; method in brief: as §1
Bacillus subtilis = test: Antibacterial activity against Bacillus subtilis after 16 to 18 hrs by serial dilution method; method in brief: as §1

SMILES: OC(Cn1cncn1)(Cn1cncn1)c1ccc(F)cc1F [FLUCONAZOLE]
- MIC (Candida albicans): 6 µg/mL (≈ 19.6 µM)

SMILES: Clc1ccccc1OCc1nnc2sc(-c3sc4ccccc4c3Cl)nn12
- MIC (Staphylococcus aureus): 6 µg/mL (≈ 13.8 µM)
- MIC (Candida albicans): 6 µg/mL (≈ 13.8 µM)
- MIC (Escherichia coli): 6 µg/mL (≈ 13.8 µM)
- MIC (Pseudomonas aeruginosa): 6 µg/mL (≈ 13.8 µM)
- MIC (Bacillus subtilis): 6 µg/mL (≈ 13.8 µM)

SMILES: Cc1ccc(OCc2nnc3sc(-c4sc5ccccc5c4Cl)nn23)cc1
- MIC (Staphylococcus aureus): 6 µg/mL (≈ 14.5 µM)
- MIC (Candida albicans): 6 µg/mL (≈ 14.5 µM)
- MIC (Escherichia coli): 6 µg/mL (≈ 14.5 µM)
- MIC (Pseudomonas aeruginosa): 6 µg/mL (≈ 14.5 µM)
- MIC (Bacillus subtilis): 6 µg/mL (≈ 14.5 µM)

SMILES: CC1=NN(C(=O)c2sc3ccccc3c2Cl)C(=O)/C1=N/Nc1ccc(C)cc1[N+](=O)[O-]
- MIC (Staphylococcus aureus): 6 µg/mL (≈ 13.2 µM)
- MIC (Candida albicans): 6 µg/mL (≈ 13.2 µM)
- MIC (Escherichia coli): 6 µg/mL (≈ 13.2 µM)
- MIC (Pseudomonas aeruginosa): 6 µg/mL (≈ 13.2 µM)
- MIC (Bacillus subtilis): 6 µg/mL (≈ 13.2 µM)

SMILES: Clc1ccccc1OCc1nnc(-c2sc3ccccc3c2Cl)o1
- MIC (Staphylococcus aureus): 6 µg/mL (≈ 15.9 µM)
- MIC (Candida albicans): 6 µg/mL (≈ 15.9 µM)
- MIC (Escherichia coli): 6 µg/mL (≈ 15.9 µM)
- MIC (Pseudomonas aeruginosa): 6 µg/mL (≈ 15.9 µM)
- MIC (Bacillus subtilis): 6 µg/mL (≈ 15.9 µM)

SMILES: CC1=NN(C(=O)c2sc3ccccc3c2Cl)C(=O)/C1=N/Nc1ccccc1
- MIC (Staphylococcus aureus): 6 µg/mL (≈ 15.1 µM)
- MIC (Candida albicans): 6 µg/mL (≈ 15.1 µM)
- MIC (Escherichia coli): 6 µg/mL (≈ 15.1 µM)
- MIC (Pseudomonas aeruginosa): 6 µg/mL (≈ 15.1 µM)
- MIC (Bacillus subtilis): 6 µg/mL (≈ 15.1 µM)

SMILES: O=C(c1sc2ccccc2c1Cl)n1nc(-c2ccc([N+](=O)[O-])s2)cc1-c1ccc(Cl)cc1
- MIC (Staphylococcus aureus): 3 µg/mL (≈ 6 µM)
- MIC (Candida albicans): 3 µg/mL (≈ 6 µM)
- MIC (Escherichia coli): 6 µg/mL (≈ 12 µM)
- MIC (Pseudomonas aeruginosa): 6 µg/mL (≈ 12 µM)
- MIC (Bacillus subtilis): 6 µg/mL (≈ 12 µM)

SMILES: COc1ccc(-c2cc(-c3ccc(Cl)cc3)n(C(=O)c3sc4ccccc4c3Cl)n2)cc1
- MIC (Staphylococcus aureus): 6 µg/mL (≈ 12.5 µM)
- MIC (Candida albicans): 6 µg/mL (≈ 12.5 µM)
- MIC (Escherichia coli): 6 µg/mL (≈ 12.5 µM)
- MIC (Pseudomonas aeruginosa): 6 µg/mL (≈ 12.5 µM)
- MIC (Bacillus subtilis): 6 µg/mL (≈ 12.5 µM)

SMILES: O=C(c1sc2ccccc2c1Cl)n1nc(-c2ccc([N+](=O)[O-])s2)cc1-c1ccccc1
- MIC (Staphylococcus aureus): 3 µg/mL (≈ 6.44 µM)
- MIC (Candida albicans): 6 µg/mL (≈ 12.9 µM)
- MIC (Escherichia coli): 3 µg/mL (≈ 6.44 µM)
- MIC (Pseudomonas aeruginosa): 6 µg/mL (≈ 12.9 µM)
- MIC (Bacillus subtilis): 6 µg/mL (≈ 12.9 µM)

SMILES: COc1ccc(-c2cc(-c3ccccc3)n(C(=O)c3sc4ccccc4c3Cl)n2)cc1
- MIC (Staphylococcus aureus): 6 µg/mL (≈ 13.5 µM)
- MIC (Candida albicans): 3 µg/mL (≈ 6.74 µM)
- MIC (Escherichia coli): 6 µg/mL (≈ 13.5 µM)
- MIC (Pseudomonas aeruginosa): 6 µg/mL (≈ 13.5 µM)
- MIC (Bacillus subtilis): 6 µg/mL (≈ 13.5 µM)

SMILES: CC1=NN(C(=O)c2sc3ccccc3c2Cl)C(=O)/C1=N/Nc1cc(Cl)ccc1Cl
- MIC (Staphylococcus aureus): 12.5 µg/mL (≈ 26.8 µM)
- MIC (Candida albicans): 6 µg/mL (≈ 12.9 µM)
- MIC (Escherichia coli): 6 µg/mL (≈ 12.9 µM)
- MIC (Pseudomonas aeruginosa): 6 µg/mL (≈ 12.9 µM)
- MIC (Bacillus subtilis): 6 µg/mL (≈ 12.9 µM)

SMILES: Clc1ccc(OCc2nnc(-c3sc4ccccc4c3Cl)o2)c(Cl)c1
- MIC (Staphylococcus aureus): 6 µg/mL (≈ 14.6 µM)
- MIC (Candida albicans): 6 µg/mL (≈ 14.6 µM)
- MIC (Escherichia coli): 6 µg/mL (≈ 14.6 µM)
- MIC (Pseudomonas aeruginosa): 6 µg/mL (≈ 14.6 µM)
- MIC (Bacillus subtilis): 6 µg/mL (≈ 14.6 µM)

SMILES: NC(=O)N/N=C/c1ccc([N+](=O)[O-])o1 [NITROFURAZONE]
- MIC (Staphylococcus aureus): 12.5 µg/mL (≈ 63.1 µM)
- MIC (Escherichia coli): 6 µg/mL (≈ 30.3 µM)
- MIC (Pseudomonas aeruginosa): 12.5 µg/mL (≈ 63.1 µM)
- MIC (Bacillus subtilis): 12.5 µg/mL (≈ 63.1 µM)

SMILES: CC1=NN(C(=O)c2sc3ccccc3c2Cl)C(=O)/C1=N/Nc1ccc(Cl)cc1C
- MIC (Staphylococcus aureus): 6 µg/mL (≈ 13.5 µM)
- MIC (Candida albicans): 6 µg/mL (≈ 13.5 µM)
- MIC (Escherichia coli): 6 µg/mL (≈ 13.5 µM)
- MIC (Pseudomonas aeruginosa): 6 µg/mL (≈ 13.5 µM)
- MIC (Bacillus subtilis): 6 µg/mL (≈ 13.5 µM)

Reference: ChEMBL document CHEMBL1154808, “Synthesis, characterization and biological activities of some new benzo[b]thiophene derivatives” (2010)
